Measured values from ChEMBL document CHEMBL4431397, “T-3364366 Targets the Desaturase Domain of Delta-5 Desaturase with Nanomolar Potency and a Multihour Residence Time” (ACS Med Chem Lett, 2016).
Activity calls are given as the source filed them. No cut-off for these calls is given here.

How the values were obtained:
[1] = target: Acyl-CoA (8-3)-desaturase (Rattus norvegicus) (UniProt Q920R3); assay: Displacement of [3H]T-3364366 from D5D in Sprague-Dawley rat liver microsomes at high concentrations after 150 mins by liquid scintillation counting
Chain of Acyl-CoA (8-3)-desaturase (Rattus norvegicus) (Q920R3 whole entry, looked up): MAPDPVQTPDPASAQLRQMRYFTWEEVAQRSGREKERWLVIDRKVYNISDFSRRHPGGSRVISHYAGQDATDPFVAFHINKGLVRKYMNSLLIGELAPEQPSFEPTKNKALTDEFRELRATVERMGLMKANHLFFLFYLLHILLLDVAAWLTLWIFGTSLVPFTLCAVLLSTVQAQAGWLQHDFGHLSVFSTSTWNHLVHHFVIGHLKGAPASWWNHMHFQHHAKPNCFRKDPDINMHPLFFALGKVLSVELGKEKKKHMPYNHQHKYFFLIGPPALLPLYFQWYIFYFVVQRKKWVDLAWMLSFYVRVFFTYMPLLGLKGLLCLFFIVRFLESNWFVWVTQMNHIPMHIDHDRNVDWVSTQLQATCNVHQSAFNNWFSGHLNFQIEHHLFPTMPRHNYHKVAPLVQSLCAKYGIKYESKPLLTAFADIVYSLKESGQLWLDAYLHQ
Procedure, shortened: (§1)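 Filter binding with [³H]T-3364366 as probe on rat liver microsomes, incubated 150 min. Specific binding is total minus nonspecific. In displacement runs, DMSO serves as 100% and 10 μM nonlabeled T-3364366 as 0%. Mean ± SEM, n = 3; apparent Kd reported with 95% CI.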

[2] = target: Acyl-CoA (8-3)-desaturase (Rattus norvegicus) (UniProt Q920R3); assay: Displacement of [3H]T-3364366 from D5D in Sprague-Dawley rat liver microsomes after 150 mins by liquid scintillation counting; procedure, shortened: as §1
[3] = target: T1, Acyl-CoA (8-3)-desaturase (Rattus norvegicus, UniProt Q920R3); assay: Inhibition of D5D in Sprague-Dawley rat liver microsomes using [14C]DGLA as substrate preincubated for 5 mins measured after 120 mins
T1 sequence (Q920R3 whole entry): as the sequence (Q920R3 whole entry, looked up) above

[4] = target: Acyl-CoA 6-desaturase (Rattus norvegicus, UniProt Q9Z122); assay: Inhibition of D6D in Sprague-Dawley rat liver microsomes using [14C]LA as substrate preincubated for 5 mins measured after 30 mins
Chain of Acyl-CoA 6-desaturase (Q9Z122 whole entry): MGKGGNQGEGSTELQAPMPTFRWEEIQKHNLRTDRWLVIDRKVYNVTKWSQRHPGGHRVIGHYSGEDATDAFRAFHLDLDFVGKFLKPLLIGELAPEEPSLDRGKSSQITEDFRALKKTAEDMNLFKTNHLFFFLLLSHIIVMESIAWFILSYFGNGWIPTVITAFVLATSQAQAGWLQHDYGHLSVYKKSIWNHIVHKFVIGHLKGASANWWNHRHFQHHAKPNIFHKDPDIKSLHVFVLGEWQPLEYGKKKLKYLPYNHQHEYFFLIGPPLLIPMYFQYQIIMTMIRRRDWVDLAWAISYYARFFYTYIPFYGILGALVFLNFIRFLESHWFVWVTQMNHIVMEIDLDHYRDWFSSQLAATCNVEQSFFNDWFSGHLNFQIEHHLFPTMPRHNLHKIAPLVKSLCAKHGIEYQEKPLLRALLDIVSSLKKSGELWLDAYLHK

[5] = target: T2, Acyl-CoA desaturase 1 (Rattus norvegicus, UniProt P07308); assay: Inhibition of SCD in Sprague-Dawley rat liver microsomes using [14C]stearoyl-CoA as substrate preincubated for 5 mins measured after 30 mins
T2 sequence (P07308 whole entry): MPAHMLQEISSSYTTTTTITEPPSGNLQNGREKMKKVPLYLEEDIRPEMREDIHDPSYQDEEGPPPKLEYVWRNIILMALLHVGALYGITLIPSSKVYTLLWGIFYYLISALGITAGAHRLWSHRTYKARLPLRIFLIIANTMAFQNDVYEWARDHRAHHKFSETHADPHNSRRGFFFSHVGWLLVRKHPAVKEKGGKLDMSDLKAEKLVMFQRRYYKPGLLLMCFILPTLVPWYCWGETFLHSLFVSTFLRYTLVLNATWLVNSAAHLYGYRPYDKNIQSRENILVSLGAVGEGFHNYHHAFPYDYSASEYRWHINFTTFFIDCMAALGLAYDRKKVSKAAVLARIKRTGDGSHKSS

[6] = target: T3, Acyl-CoA (8-3)-desaturase (Homo sapiens, UniProt O60427); assay: Inhibition of D5D in human HepG2 cells using [14C]DGLA as substrate preincubated for 30 mins followed by substrate addition measured after 3 hrs; type: cell-based
Target sequence in this assay (O60427 whole entry): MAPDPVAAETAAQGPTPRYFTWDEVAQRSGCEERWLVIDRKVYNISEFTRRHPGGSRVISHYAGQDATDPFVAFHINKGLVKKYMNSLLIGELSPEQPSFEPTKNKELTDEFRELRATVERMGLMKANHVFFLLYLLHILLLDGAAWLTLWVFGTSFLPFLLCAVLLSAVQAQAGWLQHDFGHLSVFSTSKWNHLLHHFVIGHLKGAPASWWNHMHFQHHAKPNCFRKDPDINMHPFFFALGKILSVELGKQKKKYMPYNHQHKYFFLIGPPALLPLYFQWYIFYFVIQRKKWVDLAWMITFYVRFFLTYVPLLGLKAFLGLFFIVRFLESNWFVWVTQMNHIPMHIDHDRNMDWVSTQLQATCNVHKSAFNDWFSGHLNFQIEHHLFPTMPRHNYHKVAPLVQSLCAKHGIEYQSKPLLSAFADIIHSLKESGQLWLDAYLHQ

[7] = target: T1, Acyl-CoA (8-3)-desaturase; assay: Inhibition of D5D in rat RLN10 cells using [14C]DGLA as substrate preincubated for 30 mins followed by substrate addition measured after 3 hrs; type: cell-based
[8] = target: T3, Acyl-CoA (8-3)-desaturase; assay: Ratio of inhibition of D5D in human HepG2 cells preincubated for 30 mins followed by [14C]DGLA substrate addition measured after 3 hrs to inhibition of D5D in human HepG2 cells assessed as inhibition of [14C]AA production preincubated for 3 hrs followed by compound washout and addition of [14C]DGLA substrate measured after 4 hrs; type: cell-based
Target sequence in this assay (O60427 whole entry, looked up): as the sequence (O60427 whole entry) above

[9] = target: T1, Acyl-CoA (8-3)-desaturase; assay: Binding affinity to D5D in Sprague-Dawley rat liver microsomes after 150 mins by liquid scintillation counting; conditions: read-out: Kd(app); procedure, shortened: as §1
[10] = target: Acyl-CoA (8-3)-desaturase (Rattus norvegicus) (UniProt Q920R3); assay: Binding affinity to D5D in Sprague-Dawley rat liver microsomes at 1.2 to 20 nM measured up to 2.5 hrs by liquid scintillation counting; conditions: TDE = time-dependent effect
Procedure, shortened: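 Time course: various [³H]T-3364366 concentrations incubated with microsomal D5D. Specific binding determined at several time points up to 2.5 h.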

[11] = target: Acyl-CoA (8-3)-desaturase (Rattus norvegicus) (UniProt Q920R3); assay: Reversible binding affinity to D5D in Sprague-Dawley rat liver microsomes assessed as compound bound to protein at 6 nM preincubated for 150 mins followed by 2 fold dilution by 10 uM of T-3364366 measured after 21 hrs by liquid scintillation counting relative to control
Procedure, shortened: (§2)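 Binary complex formed by preincubating [³H]T-3364366 (6.0 nM) with microsomal D5D for 150 min. Mixture then diluted 2-fold with excess nonlabeled T-3364366 (10 μM) to block rebinding. Residual specific binding followed over time to 21 h. Dissociation half-life fitted with 95% CI, without correcting for time-dependent loss of binding.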

[12] = target: Acyl-CoA (8-3)-desaturase (Rattus norvegicus) (UniProt Q920R3); assay: Reversible binding affinity to D5D in Sprague-Dawley rat liver microsomes assessed as dissociation half life at 6 nM preincubated for 150 mins followed by 2 fold dilution by 10 uM of T-3364366 by liquid scintillation counting; procedure, shortened: as §2
[13] = target: Acyl-CoA (8-3)-desaturase (Rattus norvegicus) (UniProt Q920R3); assay: Reversible binding affinity to D5D in Sprague-Dawley rat liver microsomes after 150 mins in presence of trichloroacetate by liquid scintillation counting
[14] = target: T3, Acyl-CoA (8-3)-desaturase; assay: Inhibition of D5D in human HepG2 cells using [14C]DGLA as substrate assessed as suppression of [14C]AA production at 10 uM preincubated for 3 hrs followed by compound washout and addition of substrate measured after 4 hrs by liquid scintillation counting; type: cell-based
Procedure, shortened: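 HepG2 cells treated with compound for 3 h, then washed three times. Cells pulsed with [¹⁴C]DGLA and incubated a further 4 h. [¹⁴C]AA production normalized: DMSO as 100%, 10 μM T-3364366 without washout as 0%. Mean ± SEM, n = 4.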
Target sequence in this assay (O60427 whole entry, looked up): as the sequence (O60427 whole entry) above

[15] = AUC(0 to 8 hrs) in mouse at 0.10 mg/kg, iv administered in cassette mode; type: ADME, organism-based; parameters: dose 0.1 mg/kg, route intravenous; conditions: in vivo, 0.1 mg/kg
Procedure, shortened: (§3)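 Mouse cassette dosing, n = 3 per group. Given iv at 0.10 mg/kg or orally. Plasma AUC taken over 0–8 h. Total clearance, Vdss and MRT derived from the iv arm. Bioavailability F computed as a percentage.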

[16] = AUC(0 to 8 hrs) in mouse at 1 mg/kg, po administered in cassette mode; type: ADME, organism-based; parameters: dose 1 mg/kg, route oral; conditions: in vivo; procedure, shortened: as §3
[17] = Total clearance in mouse at 0.10 mg/kg, iv administered in cassette mode; type: ADME, organism-based; conditions: in vivo, 0.1 mg/kg; procedure, shortened: as §3
[18] = Volume of distribution in steady state in mouse at 0.10 mg/kg, iv administered in cassette mode; type: ADME, organism-based; conditions: in vivo, 0.1 mg/kg, read-out: Vdss; procedure, shortened: as §3
[19] = MRT in mouse at 0.10 mg/kg, iv administered in cassette mode; type: ADME, organism-based; conditions: in vivo, 0.1 mg/kg; procedure, shortened: as §3
[20] = MRT in mouse at 1 mg/kg, po administered in cassette mode; type: ADME, organism-based; conditions: in vivo
[21] = Oral bioavailability in mouse at 1 mg/kg administered in cassette mode; type: ADME, organism-based; conditions: in vivo; procedure, shortened: as §3
[22] = species on record: Homo sapiens; assay: Binding affinity to recombinant D6Db5 (1 to 100 residues)/D5Ddes (100 to 444 residues) domain swapped mutant (unknown origin) expressed in baculovirus at 5 to 25 nM after 150 mins by liquid scintillation counting
[23] = target: T3, Acyl-CoA (8-3)-desaturase; assay: Binding affinity to recombinant wild type D5D (unknown origin) expressed in baculovirus at 5 to 25 nM after 150 mins by liquid scintillation counting
Target sequence in this assay (O60427 whole entry, looked up): as the sequence (O60427 whole entry) above

## N#CC(CCCN1CCN(/N=C/c2cccnc2)CC1)(c1ccccc1)c1ccccc1
[1]
  inhibition: Active

## COc1ccc(OC)c(NC(=O)Nc2cccc(F)c2)c1
[2]
  inhibition: Active

## Nc1ccccc1C(=O)Nc1cccc(Cl)c1
[3]
  IC50: 160 nM
[4]
  IC50: > 10000 nM
[5]
  IC50: > 10000 nM
[6]
  IC50: 29 nM
[7]
  IC50: 26 nM
[2]
  inhibition: Active
[8]
  Ratio: 1000

## Cc1cn([C@H]2C[C@@H](O)[C@@H](COC(c3ccccc3)(c3ccccc3)c3ccccc3)O2)c(=O)[nH]c1=O
[2]
  inhibition: Active

## Cc1ccc2c(c1)Nc1cc(C)ccc1CC2
[2]
  inhibition: Active

## CC(=O)NCCSc1nc2cscc2c(=O)n1-c1ccc(OCC(F)(F)F)cc1
[3]
  IC50: 19 nM
[4]
  IC50: 6200 nM
[5]
  IC50: > 10000 nM
[6]
  IC50: 1.9 nM
[7]
  IC50: 2.1 nM
[9]
  Kd: 2.7 nM
[10]
  Activity: Tde
[11]
  Activity: < 10%
[12]
  T1/2: 2 h
[13]
  Activity: Active
[14]
  inhibition: Active
[15]
  AUC(0-t) at 6 h: 65 ng·h/mL
[16]
  AUC(0-t) at 6 h: 260 ng·h/mL
[17]
  clearance: 25 mL/min/kg
[18]
  Vd: 1.1 L/kg
[19]
  MRT: 0.65 h
[20]
  MRT: 1.8 h
[21]
  bioavailability: 41%
[22]
  Activity: Active
[23]
  Activity: Active
